Assay results taken from PMC11661184 (bioRxiv, 2024).
No end group written: not given here.

System: CaM (Calmodulin-agarose)
Test: CaM-agarose pulldown of TRPA1 constructs
Type: binding
Settings: for CaM binding of MBP-tagged C-terminal peptides: expressed in HEK293T; for CaM binding of truncated hTRPA1 constructs: CaM-agarose pulldown, HEK293T lysate, immunoblot
How it was run: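 HEK293T cells were transfected with tagged TRPA1 constructs and lysed after 16-24 h in Tris pH 8.0 buffer containing 5 mM DDM and 500 µM EGTA. Free Ca²⁺ was set with CaCl₂, calculated from EGTA constants. 100 µg lysate was incubated with CaM-agarose for 1 h at 4 °C, washed, then eluted with 5 mM EGTA. Detection was by anti-FLAG or anti-MBP immunoblot, with tubulin input control. Enrichment is relative to the maximum within each replicate.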

Molecule | CaM binding of truncated hTRPA1 constructs | other results
hTRPA1^1079–1119: MBP-tagged full hTRPA1 unresolved C-terminus (EDDDSHCSFQDRFKKEQMEQRNSRWNTVLRAVKAKTHHLEP; also: MBP-tagged) | – | CaM binding of MBP-tagged C-terminal peptides (absence or presence of Ca2+): bound CaM in a Ca^2+-dependent manner
hTRPA1^1099–1119: MBP-tagged smaller fragment of hTRPA1 C-terminus (RNSRWNTVLRAVKAKTHHLEP; also: MBP-tagged) | – | CaM binding of MBP-tagged C-terminal peptides (absence or presence of Ca2+): bound CaM in a Ca^2+-dependent manner
WT mouse: WT mouse TRPA1, MBP-tagged | – | CaM binding of TRPA1 species orthologues (MBP-tagged constructs, absence or presence of Ca2+, four independent experiments): bound CaM in a Ca^2+-dependent manner
L1107A (protein, UniProt O75762 1-1119, looked up, variant L1107A) Transient receptor potential …: MKRSLRKMWRPGEKKEPQGVVYEDVPDDTEDFKESLKVVFEGSAYGLQNFNKQKKLKRCDDMDTFFLHYAAAEGQIELMEKITRDSSLEVLHEMDDYGNTPLHCAVEKNQIESVKFLLSRGANPNLRNFNMMAPLHIAVQGMNNEVMKVLLEHRTIDVNLEGENGNTAVIIACTTNNSEALQILLKKGAKPCKSNKWGCFPIHQAAFSGSKECMEIILRFGEEHGYSRQLHINFMNNGKATPLHLAVQNGDLEMIKMCLDNGAQIDPVEKGRCTAIHFAATQGATEIVKLMISSYSGSVDIVNTTDGCHETMLHRASLFDHHELADYLISVGADINKIDSEGRSPLILATASASWNIVNLLLSKGAQVDIKDNFGRNFLHLTVQQPYGLKNLRPEFMQMQQIKELVMDEDNDGCTPLHYACRQGGPGSVNNLLGFNVSIHSKSKDKKSPLHFAASYGRINTCQRLLQDISDTRLLNEGDLHGMTPLHLAAKNGHDKVVQLLLKKGALFLSDHNGWTALHHASMGGYTQTMKVILDTNLKCTDRLDEDGNTALHFAAREGHAKAVALLLSHNADIVLNKQQASFLHLALHNKRKEVVLTIIRSKRWDECLKIFSHNSPGNKCPITEMIEYLPECMKVLLDFCMLHSTEDKSCRDYYIEYNFKYLQCPLEFTKKTPTQDVIYEPLTALNAMVQNNRIELLNHPVCKEYLLMKWLAYGFRAHMMNLGSYCLGLIPMTILVVNIKPGMAFNSTGIINETSDHSEILDTTNSYLIKTCMILVFLSSIFGYCKEAGQIFQQKRNYFMDISNVLEWIIYTTGIIFVLPLFVEIPAHLQWQCGAIAVYFYWMNFLLYLQRFENCGIFIVMLEVILKTLLRSTVVFIFLLLAFGLSFYILLNLQDPFSSPLLSIIQTFSMMLGDINYRESFLEPYLRNELAHPVLSFAQLVSFTIFVPIVLMNLLIGLAVGDIAEVQKHASLKRIAMQVELHTSLEKKLPLWFLRKVDQKSTIVYPNKPRSGGMLFHIFCFLFCTGEIRQEIPNADKSLEMEILKQKYRLKDLTFLLEKQHELIKLIIQKMEIISETEDDDSHCSFQDRFKKEQMEQRNSRWNTVARAVKAKTHHLEP | – | CaM binding at basal Ca2+ concentration (basal Ca2+, n=3 independent experiments): partial reduction in binding

Continued, in another order:

CaM binding of truncated hTRPA1 constructs | Molecule | other results
did not affect Ca^2+/CaM binding | hTRPA1^Δ1–61 (protein) MDTFFLHYAAAEGQIELMEKITRDSSLEVLHEMDDYGNTPLHCAVEKNQIESVKFLLSRGANPNLRNFNMMAPLHIAVQGMNNEVMKVLLEHRTIDVNLEGENGNTAVIIACTTNNSEALQILLKKGAKPCKSNKWGCFPIHQAAFSGSKECMEIILRFGEEHGYSRQLHINFMNNGKATPLHLAVQNGDLEMIKMCLDNGAQIDPVEKGRCTAIHFAATQGATEIVKLMISSYSGSVDIVNTTDGCHETMLHRASLFDHHELADYLISVGADINKIDSEGRSPLILATASASWNIVNLLLSKGAQVDIKDNFGRNFLHLTVQQPYGLKNLRPEFMQMQQIKELVMDEDNDGCTPLHYACRQGGPGSVNNLLGFNVSIHSKSKDKKSPLHFAASYGRINTCQRLLQDISDTRLLNEGDLHGMTPLHLAAKNGHDKVVQLLLKKGALFLSDHNGWTALHHASMGGYTQTMKVILDTNLKCTDRLDEDGNTALHFAAREGHAKAVALLLSHNADIVLNKQQASFLHLALHNKRKEVVLTIIRSKRWDECLKIFSHNSPGNKCPITEMIEYLPECMKVLLDFCMLHSTEDKSCRDYYIEYNFKYLQCPLEFTKKTPTQDVIYEPLTALNAMVQNNRIELLNHPVCKEYLLMKWLAYGFRAHMMNLGSYCLGLIPMTILVVNIKPGMAFNSTGIINETSDHSEILDTTNSYLIKTCMILVFLSSIFGYCKEAGQIFQQKRNYFMDISNVLEWIIYTTGIIFVLPLFVEIPAHLQWQCGAIAVYFYWMNFLLYLQRFENCGIFIVMLEVILKTLLRSTVVFIFLLLAFGLSFYILLNLQDPFSSPLLSIIQTFSMMLGDINYRESFLEPYLRNELAHPVLSFAQLVSFTIFVPIVLMNLLIGLAVGDIAEVQKHASLKRIAMQVELHTSLEKKLPLWFLRKVDQKSTIVYPNKPRSGGMLFHIFCFLFCTGEIRQEIPNADKSLEMEILKQKYRLKDLTFLLEKQHELIKLIIQKMEIISETEDDDSHCSFQDRFKKEQMEQRNSRWNTVLRAVKAKTHHLEP | –
ablated Ca^2+/CaM binding | hTRPA1^Δ1079–1119 (protein) MKRSLRKMWRPGEKKEPQGVVYEDVPDDTEDFKESLKVVFEGSAYGLQNFNKQKKLKRCDDMDTFFLHYAAAEGQIELMEKITRDSSLEVLHEMDDYGNTPLHCAVEKNQIESVKFLLSRGANPNLRNFNMMAPLHIAVQGMNNEVMKVLLEHRTIDVNLEGENGNTAVIIACTTNNSEALQILLKKGAKPCKSNKWGCFPIHQAAFSGSKECMEIILRFGEEHGYSRQLHINFMNNGKATPLHLAVQNGDLEMIKMCLDNGAQIDPVEKGRCTAIHFAATQGATEIVKLMISSYSGSVDIVNTTDGCHETMLHRASLFDHHELADYLISVGADINKIDSEGRSPLILATASASWNIVNLLLSKGAQVDIKDNFGRNFLHLTVQQPYGLKNLRPEFMQMQQIKELVMDEDNDGCTPLHYACRQGGPGSVNNLLGFNVSIHSKSKDKKSPLHFAASYGRINTCQRLLQDISDTRLLNEGDLHGMTPLHLAAKNGHDKVVQLLLKKGALFLSDHNGWTALHHASMGGYTQTMKVILDTNLKCTDRLDEDGNTALHFAAREGHAKAVALLLSHNADIVLNKQQASFLHLALHNKRKEVVLTIIRSKRWDECLKIFSHNSPGNKCPITEMIEYLPECMKVLLDFCMLHSTEDKSCRDYYIEYNFKYLQCPLEFTKKTPTQDVIYEPLTALNAMVQNNRIELLNHPVCKEYLLMKWLAYGFRAHMMNLGSYCLGLIPMTILVVNIKPGMAFNSTGIINETSDHSEILDTTNSYLIKTCMILVFLSSIFGYCKEAGQIFQQKRNYFMDISNVLEWIIYTTGIIFVLPLFVEIPAHLQWQCGAIAVYFYWMNFLLYLQRFENCGIFIVMLEVILKTLLRSTVVFIFLLLAFGLSFYILLNLQDPFSSPLLSIIQTFSMMLGDINYRESFLEPYLRNELAHPVLSFAQLVSFTIFVPIVLMNLLIGLAVGDIAEVQKHASLKRIAMQVELHTSLEKKLPLWFLRKVDQKSTIVYPNKPRSGGMLFHIFCFLFCTGEIRQEIPNADKSLEMEILKQKYRLKDLTFLLEKQHELIKLIIQKMEIISET | –
failed to bind CaM in vitro | hTRPA1^S488-T1078: minimal hTRPA1 construct previously used for structural determination, retains the CaMBD (protein) SPLHFAASYGRINTCQRLLQDISDTRLLNEGDLHGMTPLHLAAKNGHDKVVQLLLKKGALFLSDHNGWTALHHASMGGYTQTMKVILDTNLKCTDRLDEDGNTALHFAAREGHAKAVALLLSHNADIVLNKQQASFLHLALHNKRKEVVLTIIRSKRWDECLKIFSHNSPGNKCPITEMIEYLPECMKVLLDFCMLHSTEDKSCRDYYIEYNFKYLQCPLEFTKKTPTQDVIYEPLTALNAMVQNNRIELLNHPVCKEYLLMKWLAYGFRAHMMNLGSYCLGLIPMTILVVNIKPGMAFNSTGIINETSDHSEILDTTNSYLIKTCMILVFLSSIFGYCKEAGQIFQQKRNYFMDISNVLEWIIYTTGIIFVLPLFVEIPAHLQWQCGAIAVYFYWMNFLLYLQRFENCGIFIVMLEVILKTLLRSTVVFIFLLLAFGLSFYILLNLQDPFSSPLLSIIQTFSMMLGDINYRESFLEPYLRNELAHPVLSFAQLVSFTIFVPIVLMNLLIGLAVGDIAEVQKHASLKRIAMQVELHTSLEKKLPLWFLRKVDQKSTIVYPNKPRSGGMLFHIFCFLFCTGEIRQEIPNADKSLEMEILKQKYRLKDLTFLLEKQHELIKLIIQKMEIISET | –
failed to bind CaM | hTRPA1^M62-T1078: hTRPA1 construct containing full ARD but lacking the structurally unresolved N- and C-termini (protein) MDTFFLHYAAAEGQIELMEKITRDSSLEVLHEMDDYGNTPLHCAVEKNQIESVKFLLSRGANPNLRNFNMMAPLHIAVQGMNNEVMKVLLEHRTIDVNLEGENGNTAVIIACTTNNSEALQILLKKGAKPCKSNKWGCFPIHQAAFSGSKECMEIILRFGEEHGYSRQLHINFMNNGKATPLHLAVQNGDLEMIKMCLDNGAQIDPVEKGRCTAIHFAATQGATEIVKLMISSYSGSVDIVNTTDGCHETMLHRASLFDHHELADYLISVGADINKIDSEGRSPLILATASASWNIVNLLLSKGAQVDIKDNFGRNFLHLTVQQPYGLKNLRPEFMQMQQIKELVMDEDNDGCTPLHYACRQGGPGSVNNLLGFNVSIHSKSKDKKSPLHFAASYGRINTCQRLLQDISDTRLLNEGDLHGMTPLHLAAKNGHDKVVQLLLKKGALFLSDHNGWTALHHASMGGYTQTMKVILDTNLKCTDRLDEDGNTALHFAAREGHAKAVALLLSHNADIVLNKQQASFLHLALHNKRKEVVLTIIRSKRWDECLKIFSHNSPGNKCPITEMIEYLPECMKVLLDFCMLHSTEDKSCRDYYIEYNFKYLQCPLEFTKKTPTQDVIYEPLTALNAMVQNNRIELLNHPVCKEYLLMKWLAYGFRAHMMNLGSYCLGLIPMTILVVNIKPGMAFNSTGIINETSDHSEILDTTNSYLIKTCMILVFLSSIFGYCKEAGQIFQQKRNYFMDISNVLEWIIYTTGIIFVLPLFVEIPAHLQWQCGAIAVYFYWMNFLLYLQRFENCGIFIVMLEVILKTLLRSTVVFIFLLLAFGLSFYILLNLQDPFSSPLLSIIQTFSMMLGDINYRESFLEPYLRNELAHPVLSFAQLVSFTIFVPIVLMNLLIGLAVGDIAEVQKHASLKRIAMQVELHTSLEKKLPLWFLRKVDQKSTIVYPNKPRSGGMLFHIFCFLFCTGEIRQEIPNADKSLEMEILKQKYRLKDLTFLLEKQHELIKLIIQKMEIISET | –
